ChEMBL document CHEMBL1131201, “N-(benzyloxycarbonyl)glycine esters and amides as new anticonvulsants” (J Med Chem, 1998)
One block for each molecule: values may come before it.

How the values were obtained:
Mus musculus [1] = assay: Compound was tested for anticonvulsant activity in maximal electroshock seizure(MES) test after 3 hours upon intraperitoneal administration to mice; type: functional; conditions: ip
Outline: (§1)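 Male OF1 mice (15-25 g), free access to water only during testing. Compound given ip and maximal electroshock applied at 30 min or 3 h. Typically 8-10 mice per compound, dose and time point. Screening at initial 0.4 mmol/kg, scored as protected/tested.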

Mus musculus [2] = assay: Compound was tested for anticonvulsant activity in maximal electroshock seizure(MES) test after 30 min upon intraperitoneal administration to mice at a dose of 120 mg/kg; Animals protected / Animals tested = 1/8; type: functional; outline: as §1
[3] = Lipophilicity value was evaluated; type: physicochemical; conditions: RP-HPLC
Outline: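 Lipophilicity by RP-HPLC on a C18 column at 1.0 mL/min. Mobile phases were 10-50% […] with 50-90% 0.01 M phosphate buffer pH 7.4. Triplicate runs per eluent. log k_o extrapolated from at least four eluent compositions. ClogP also calculated.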

Mus musculus [4] = assay: Compound was tested for anticonvulsant activity in maximal electroshock seizure(MES) test after 30 min upon intraperitoneal administration to mice; type: functional; conditions: ip, 0.5 h; outline: as §1
Mus musculus [5] = assay: Compound was tested for anticonvulsant activity in maximal electroshock seizure(MES) test after 30 min upon intraperitoneal administration to mice at a dose of 750 mg/kg; type: functional; conditions: ip, 0.5 h; outline: as §1
Mus musculus [6] = assay: Compound was tested for anticonvulsant activity in maximal electroshock seizure(MES) test after 3 hours upon intraperitoneal administration to mice at a dose of 750 mg/kg; type: functional; conditions: ip; outline: as §1
Mus musculus [7] = assay: Compound was tested for anticonvulsant activity in maximal electroshock seizure(MES) test after 3 hours upon intraperitoneal administration to mice at a dose of 114 mg/kg; Animals protected / Animals tested = 4/8; type: functional; outline: as §1
Mus musculus [8] = assay: Compound was tested for anticonvulsant activity in maximal electroshock seizure(MES) test after 30 min upon intraperitoneal administration to mice at a dose of 114 mg/kg; Animals protected / Animals tested = 3/10; type: functional; outline: as §1
Mus musculus [9] = assay: Compound was tested for anticonvulsant activity in maximal electroshock seizure(MES) test after 3 hours upon intraperitoneal administration to mice at a dose of 106 mg/kg; Animals protected / Animals tested = 4/8; type: functional; outline: as §1
Mus musculus [10] = assay: Compound was tested for anticonvulsant activity in maximal electroshock seizure(MES) test after 3 hours upon intraperitoneal administration to mice at a dose of 89 mg/kg; Animals protected / Animals tested = 4/10; type: functional; outline: as §1
Mus musculus [11] = assay: Compound was tested for anticonvulsant activity in maximal electroshock seizure(MES) test after 30 min upon intraperitoneal administration to mice at a dose of 89 mg/kg; Animals protected / Animals tested = 3/8; type: functional; outline: as §1
Mus musculus [12] = assay: Ratio of the animals protected to animals tested after 3h in the MES test after intraperitoneal administration to mice at a dose of 150 mg/kg; Animals protected / Animals tested = 5/10; type: functional; outline: as §1
Mus musculus [13] = assay: Ratio of the animals protected to animals tested after 30 min. in the MES test after intraperitoneal administration to mice at a dose of 150 mg/kg; Animals protected / Animals tested = 1/8; type: functional; outline: as §1
Mus musculus [14] = assay: Compound was tested for anticonvulsant activity in maximal electroshock seizure(MES) test after 3 hours upon intraperitoneal administration to mice at a dose of 116 mg/kg; Animals protected / Animals tested = 3/8; type: functional; outline: as §1
Mus musculus [15] = assay: Compound was tested for anticonvulsant activity in maximal electroshock seizure(MES) test after 30 min upon intraperitoneal administration to mice at a dose of 58 mg/kg; Animals protected / Animals tested = 2/10; type: functional; outline: as §1
Mus musculus [16] = assay: Compound was tested for anticonvulsant activity in maximal electroshock seizure(MES) test after 30 min upon intraperitoneal administration to mice at a dose of 120 mg/kg; Animals protected / Animals tested = 0/8; type: functional; outline: as §1
Mus musculus [17] = assay: The average latency on the onset of the seizures compared to the controls after 30 min in the strychnine test in mice at a dose of 220 mg/kg; type: functional
Outline: (§2)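 Male NMRI mice (18-25 g). Compound in DMSO given ip at 2 mL/kg. Strychnine chlorhydrate in saline (1.2 mg/mL, 1 mL/kg) given sc 30 min or 3 h later, with 30 min observation. Seizure onset latency expressed as % of the mean control latency (mean ± SD, n = 8-10).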

Mus musculus [18] = assay: Compound was tested for anticonvulsant activity in maximal electroshock seizure(MES) test after 30 min upon intraperitoneal administration to mice at a dose of 89 mg/kg; Animals protected / Animals tested = 2/8; type: functional; outline: as §1
Mus musculus [19] = assay: The average latency on the onset of the seizures compared to the controls after 3h in the strychnine test in mice at a dose of 220 mg/kg; type: functional; outline: as §2
Mus musculus [20] = assay: Compound was tested for anticonvulsant activity in maximal electroshock seizure(MES) test after 3 hr upon intraperitoneal administration to mice; type: functional; conditions: ip; outline: as §1
Mus musculus [21] = assay: Compound was tested for anticonvulsant activity in maximal electroshock seizure(MES) test after 30 min upon intraperitoneal administration to mice at a dose of 166 mg/kg; Animals protected / Animals tested = 3/9; type: functional; outline: as §1
Mus musculus [22] = assay: Compound was tested for anticonvulsant activity in maximal electroshock seizure(MES) test after 3 hours upon intraperitoneal administration to mice at a dose of 166 mg/kg; Animals protected / Animals tested = 6/9; type: functional; outline: as §1
Mus musculus [23] = assay: Percent of the tonic seizures after 30 min in the 3-mercaptopropionic acid test at a dose of 207 mg/kg; type: functional
Outline: (§3)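 Male NMRI mice (18-25 g). Compound in DMSO given ip at 2 mL/kg. 3-Mercaptopropionic acid 40 mg/kg ip in saline given 30 min or 3 h later. Tonic seizures recorded and expressed as % of animals.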

Mus musculus [24] = assay: The average latency on the onset of the seizures compared to the controls after 3h in the strychnine test at a dose of 207 mg/kg; type: functional; outline: as §2
Mus musculus [25] = assay: Percent of the tonic seizures after 3h in the 3-mercaptopropionic acid test at a dose of 207 mg/kg; type: functional; outline: as §3
Mus musculus [26] = assay: The average latency on the onset of the seizures compared to the controls after 30 min in the strychnine test at a dose of 207 mg/kg; type: functional; outline: as §2
Mus musculus [27] = assay: The average latency on the onset of the seizures compared to the controls after 30 min in the strychnine test in mice at a dose of 209 mg/kg; type: functional; outline: as §2
Mus musculus [28] = assay: The average latency on the onset of the seizures compared to the controls after 3 hr in the strychnine test in mice at a dose of 209 mg/kg; type: functional; outline: as §2
Mus musculus [29] = assay: Percent of the tonic seizures after 30 min in the 3-mercaptopropionic acid test in mice at a dose of 209 mg/kg, ip; type: functional; conditions: route intraperitoneal; outline: as §3
Mus musculus [30] = assay: Percent of the tonic seizures after 3h in the 3-mercaptopropionic acid test in mice at a dose of 418mg/kg, ip; type: functional; outline: as §3
Mus musculus [31] = assay: Percent of the tonic seizures after 30 min in the 3-mercaptopropionic acid test in mice at a dose of 418 mg/kg, ip; type: functional; conditions: route intraperitoneal; outline: as §3
Mus musculus [32] = assay: Percent of the tonic seizures after 3h in the 3-mercaptopropionic acid test in mice at a dose of 209 mg/kg, ip; type: functional; conditions: route intraperitoneal; outline: as §3
Mus musculus [33] = assay: Compound was tested for anticonvulsant activity in maximal electroshock seizure(MES) test after 30 min upon intraperitoneal administration to mice at a dose of 84 mg/kg; Animals protected / Animals tested = 2/8; type: functional; outline: as §1
Mus musculus [34] = assay: Compound was tested for anticonvulsant activity in maximal electroshock seizure(MES) test after 3 hours upon intraperitoneal administration to mice at a dose of 120 mg/kg; Animals protected / Animals tested = 6/9; type: functional; outline: as §1
Mus musculus [35] = assay: Compound was tested for anticonvulsant activity in maximal electroshock seizure(MES) test after 30 min upon intraperitoneal administration to mice at a dose of 120 mg/kg; Animals protected / Animals tested = 4/10; type: functional; outline: as §1
Mus musculus [36] = assay: Ratio of the animals protected to animals tested after 3h in the MES test after intraperitoneal administration to mice at a dose of 150 mg/kg; Animals protected / Animals tested = 3/8; type: functional; outline: as §1
Mus musculus [37] = assay: Ratio of the animals protected to animals tested after 30 min. in the MES test after intraperitoneal administration to mice at a dose of 150 mg/kg; Animals protected / Animals tested = 2/10; type: functional; outline: as §1

Log Ko [3]: 3.49
SMILES: Cc1ccccc1NC(=O)CNC(=O)OCc1ccccc1
ED50 (Mus musculus [1]): 74.3 mg/kg
Protected/tested (Mus musculus [2]): 1

Log Ko [3]: 2.65
SMILES: CC(C)NC(=O)CNC(=O)OCc1ccccc1
ED50 (Mus musculus [4]): 14 mg/kg
ED50 (Mus musculus [1]): 9.5 mg/kg

Log Ko [3]: 3.49
SMILES: O=C(CNC(=O)OCc1ccccc1)Nc1ccccc1
Protected/tested (Mus musculus [7]): 4
Protected/tested (Mus musculus [8]): 3

Log Ko [3]: 3.25
SMILES: CC(C)(C)NC(=O)CNC(=O)OCc1ccccc1
ED50 (Mus musculus [4]): 39.4 mg/kg
Protected/tested (Mus musculus [9]): 4

Log Ko [3]: 3.7
SMILES: O=C(CNC(=O)OCc1ccccc1)NC1CCCCC1
ED50 (Mus musculus [4]): 33.4 mg/kg
Protected/tested (Mus musculus [14]): 3

Log Ko [3]: 3.99
SMILES: Cc1ccc(NC(=O)CNC(=O)OCc2ccccc2)cc1
Protected/tested (Mus musculus [16]): 0
ED50 (Mus musculus [1]): 27.4 mg/kg

Log Ko [3]: 2.64
SMILES: COC(=O)CNC(=O)OCc1ccccc1
Average latency (Mus musculus [17]): 154%
Protected/tested (Mus musculus [18]): 2
ED50 (Mus musculus [6]): 16.5 mg/kg
Average latency (Mus musculus [19]): 139%

Log Ko [3]: 1.52
SMILES: NC(=O)CNC(=O)OCc1ccccc1
ED50 (Mus musculus [4]): 15.2 mg/kg
ED50 (Mus musculus [1]): 8.3 mg/kg

Log Ko [3]: 4.35
SMILES: O=C(CNC(=O)OCc1ccccc1)OCc1ccccc1
Protected/tested (Mus musculus [34]): 6
Protected/tested (Mus musculus [35]): 4

Log Ko [3]: 2.03
SMILES: CNC(=O)CNC(=O)OCc1ccccc1
ED50 (Mus musculus [4]): 13.6 mg/kg
ED50 (Mus musculus [1]): 7.8 mg/kg

The next lines start with the molecule.

SMILES: CCCC(CCC)C(N)=O [VALPROMIDE]
ED50 (Mus musculus [5]): 14.9 mg/kg
ED50 (Mus musculus [6]): 11.4 mg/kg

SMILES: COC(=O)CNC(=O)CCc1ccccc1
Protected/tested (Mus musculus [10]): 4
Protected/tested (Mus musculus [11]): 3
Log Ko [3]: 2.37

SMILES: CCCCCCCCCCOC(=O)CNC(=O)OCc1ccccc1
Protected/tested (Mus musculus [12]): 5
Protected/tested (Mus musculus [13]): 1
Log Ko [3]: > 5

SMILES: CCCCCNCC(N)=O [MILACEMIDE]
Protected/tested (Mus musculus [15]): 2
ED50 (Mus musculus [1]): 30.2 mg/kg

SMILES: O=C1NC(=O)C(c2ccccc2)(c2ccccc2)N1 [PHENYTOIN]
ED50 (Mus musculus [4]): 3.5 mg/kg
ED50 (Mus musculus [20]): 3 mg/kg

SMILES: O=C(O)CNC(=O)CCc1ccccc1 [HYDROCINNAMOYLGLYCINE]
Protected/tested (Mus musculus [21]): 3
Protected/tested (Mus musculus [22]): 6
Tonic seizures (Mus musculus [23]): 80%
Average latency (Mus musculus [24]): 96%
Tonic seizures (Mus musculus [25]): 100%
Average latency (Mus musculus [26]): 99%

SMILES: O=C(O)CNC(=O)OCc1ccccc1
Average latency (Mus musculus [27]): 150%
Average latency (Mus musculus [28]): 142%
ED50 (Mus musculus [1]): 56.5 mg/kg
Tonic seizures (Mus musculus [29]): 55%
Tonic seizures (Mus musculus [30]): 27%
Tonic seizures (Mus musculus [31]): 33%
Tonic seizures (Mus musculus [32]): 45%
Protected/tested (Mus musculus [33]): 2

SMILES: O=C(CNC(=O)OCc1ccccc1)NCCc1ccccc1
ED50 (Mus musculus [4]): 8.1 mg/kg
ED50 (Mus musculus [1]): 16.6 mg/kg
Log Ko [3]: 3.88

SMILES: CCCC(CCC)C(=O)O [VALPROIC ACID]
ED50 (Mus musculus [5]): 44.5 mg/kg
ED50 (Mus musculus [6]): 80.6 mg/kg

SMILES: CCCCCCCCCCNC(=O)CNC(=O)OCc1ccccc1
Log Ko [3]: > 5
Protected/tested (Mus musculus [36]): 3
Protected/tested (Mus musculus [37]): 2
